From ChEMBL document CHEMBL2346506, “Cytotoxicity and modulation of cancer-related signaling by (Z)- and (E)-3,4,3',5'-tetramethoxystilbene isolated from Eugenia rigida” (J Nat Prod, 2013)
Calls of active or inactive are those of the source. No cut-off for these calls is given here.

Key:
[1] = Inhibition of Hedgehog signaling pathway in human HeLa cells assessed as measured as lowest concentration required 50 to 60 % inhibition of PMA induced luciferase treated 30 mins before induction; assay type: cell-based
Summary of the method: (§1)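 Reporter assay in cells transfected with pathway luciferase plasmids. Cells plated at 0.015 × 10⁶ per well in 10% FBS, switched after 24 h to DMEM with 1% FBS, then transfected. 24 h after transfection, compound (final 40, 60, 80 or 100 μM) was added, followed 30 min later by inducer (IL-6, TGF-β, wnt3a or PMA). Luciferase was read 4 or 6 h after induction (6 h for Notch, Wnt, Hedgehog). Value is the IC50 or the lowest concentration giving maximal 50–60% inhibition; two independent experiments.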

[2] = Inhibition of Hedgehog signaling pathway in human HeLa cells assessed as inhibition of PMA induced luciferase treated 30 mins before induction; assay type: cell-based
Summary of the method: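 HeLa cells plated at 0.015 × 10⁶/well in 10% FBS medium, switched after 24 h to DMEM with 1% FBS, then transfected with a Hedgehog luciferase reporter. After 24 h, compounds were added at 40, 60, 80 or 100 μM final, 30 min before PMA. Luciferase was read 6 h later. The value is the IC50 or lowest concentration giving maximal 50–60% inhibition, from two independent experiments.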

[3] = Inhibition of Wnt signaling pathway in human HeLa cells assessed as measured as lowest concentration required 50 to 60 % inhibition of Wnt3a induced luciferase treated 30 mins before induction; assay type: cell-based; summary of the method: as §1
[4] = Inhibition of Wnt signaling pathway in human HeLa cells assessed as inhibition of Wnt3a induced luciferase treated 30 mins before induction; assay type: cell-based; summary of the method: as §1
[5] = target: Forkhead box protein O1 (Homo sapiens) (UniProt Q12778); assay: Inhibition of FoxO signaling pathway in human HeLa cells assessed as inhibition of luciferase at 100 uM […]; assay type: cell-based
Forkhead box protein O1 (Homo sapiens), sequence (Q12778 whole entry): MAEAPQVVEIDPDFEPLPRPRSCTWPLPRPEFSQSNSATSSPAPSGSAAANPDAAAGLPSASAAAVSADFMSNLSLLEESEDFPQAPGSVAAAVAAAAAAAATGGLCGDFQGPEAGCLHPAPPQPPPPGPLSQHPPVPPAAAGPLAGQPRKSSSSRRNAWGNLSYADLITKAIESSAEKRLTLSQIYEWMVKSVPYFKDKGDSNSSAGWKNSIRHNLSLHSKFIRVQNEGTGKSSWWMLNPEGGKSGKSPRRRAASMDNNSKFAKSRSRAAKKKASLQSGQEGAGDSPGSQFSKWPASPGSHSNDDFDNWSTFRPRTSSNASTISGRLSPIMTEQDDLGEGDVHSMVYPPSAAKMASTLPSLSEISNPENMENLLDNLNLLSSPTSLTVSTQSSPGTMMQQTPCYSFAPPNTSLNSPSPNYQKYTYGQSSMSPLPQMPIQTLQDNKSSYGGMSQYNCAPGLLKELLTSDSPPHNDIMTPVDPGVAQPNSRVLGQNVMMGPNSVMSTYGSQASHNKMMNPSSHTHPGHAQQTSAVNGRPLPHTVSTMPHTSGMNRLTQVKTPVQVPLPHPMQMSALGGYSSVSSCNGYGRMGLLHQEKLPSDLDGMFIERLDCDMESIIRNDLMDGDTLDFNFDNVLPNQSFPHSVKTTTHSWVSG

[6] = Inhibition of Notch signaling pathway in human HeLa cells assessed as measured as lowest concentration required 50 to 60 % inhibition of PMA induced luciferase treated 30 mins before induction; assay type: cell-based; summary of the method: as §1
[7] = Inhibition of Notch signaling pathway in human HeLa cells assessed as inhibition of PMA induced luciferase treated 30 mins before induction; assay type: cell-based; summary of the method: as §1
[8] = Inhibition of Ets signaling pathway in human HeLa cells assessed as measured as lowest concentration required 50 to 60 % inhibition of PMA induced luciferase treated 30 mins before induction; assay type: cell-based; summary of the method: as §1
[9] = Inhibition of Ets signaling pathway in human HeLa cells assessed as inhibition of PMA induced luciferase treated 30 mins before induction; assay type: cell-based; summary of the method: as §1
[10] = target: Myc proto-oncogene protein (Homo sapiens) (UniProt P01106); assay: Inhibition of Myc signaling pathway in human HeLa cells assessed as measured as lowest concentration required 50 to 60 % inhibition of PMA induced luciferase treated 30 mins before induction; assay type: cell-based; summary of the method: as §1
Myc proto-oncogene protein (Homo sapiens), sequence (P01106 whole entry): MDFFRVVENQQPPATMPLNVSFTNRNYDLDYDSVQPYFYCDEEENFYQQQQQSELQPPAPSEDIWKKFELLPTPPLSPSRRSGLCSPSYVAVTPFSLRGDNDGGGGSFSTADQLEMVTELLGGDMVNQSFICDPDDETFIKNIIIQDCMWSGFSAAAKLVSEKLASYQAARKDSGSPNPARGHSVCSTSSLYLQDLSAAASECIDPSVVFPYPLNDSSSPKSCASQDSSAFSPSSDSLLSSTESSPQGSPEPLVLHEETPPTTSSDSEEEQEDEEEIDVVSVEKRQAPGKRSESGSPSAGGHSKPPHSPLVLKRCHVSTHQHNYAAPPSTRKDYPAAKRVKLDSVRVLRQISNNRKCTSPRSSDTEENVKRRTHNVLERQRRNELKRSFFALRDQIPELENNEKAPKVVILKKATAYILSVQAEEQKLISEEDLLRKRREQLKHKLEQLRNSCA

[11] = Inhibition of E2F signaling pathway in human HeLa cells assessed as inhibition of PMA induced luciferase at 100 uM treated 30 mins before induction; assay type: cell-based; summary of the method: as §1
[12] = Inhibition of NFkappaB signaling pathway in human HeLa cells assessed as measured as lowest concentration required 50 to 60 % inhibition of PMA induced luciferase treated 30 mins before induction; assay type: cell-based; summary of the method: as §1
[13] = Inhibition of NFkappaB signaling pathway in human HeLa cells assessed as inhibition of PMA induced luciferase treated 30 mins before induction; assay type: cell-based; summary of the method: as §1
[14] = Inhibition of AP1 signaling pathway in human HeLa cells assessed as inhibition of PMA induced luciferase at 100 uM treated 30 mins before induction; assay type: cell-based; summary of the method: as §1
HeLa [15] = assay: Inhibition of smad3/4 signaling pathway in human HeLa cells assessed as measured as lowest concentration required 50 to 60 % inhibition of TGF-beta induced luciferase treated 30 mins before induction; assay type: functional; summary of the method: as §1
HeLa [16] = assay: Inhibition of smad3/4 signaling pathway in human HeLa cells assessed as inhibition of TGF-beta induced luciferase treated 30 mins before induction; assay type: functional, cell-based; summary of the method: as §1
HeLa [17] = assay: Inhibition of Stat3 signaling pathway in human HeLa cells assessed as measured as lowest concentration required 50 to 60 % inhibition of IL-6 induced luciferase treated 30 mins before induction; assay type: functional; summary of the method: as §1
HeLa [18] = assay: Inhibition of Stat3 signaling pathway in human HeLa cells assessed as inhibition of IL-6 induced luciferase treated 30 mins before induction; assay type: functional, cell-based; summary of the method: as §1
HL-60 [19] = assay: Cytotoxicity against human HL60 cells assessed as growth inhibition measured after 48 hrs by XTT assay; assay type: functional, cell-based; settings: HL-60, 48 h
LLC-PK1 = assay: Cytotoxicity against pig LLC-PK1 cells assessed as growth inhibition measured after 48 hrs by Neutral Red dye assay; settings: Sus scrofa, LLC-PK1, 48 h
SK-OV-3 = assay: Cytotoxicity against human SKOV3 cells assessed as growth inhibition measured after 48 hrs by Neutral Red dye assay; settings: SK-OV-3, 48 h
SK-MEL = assay: Cytotoxicity against human SK-MEL cells assessed as growth inhibition measured after 48 hrs by Neutral Red dye assay
KB [20] = assay: Cytotoxicity against human KB cells assessed as growth inhibition measured at 100 uM after 48 hrs by Neutral Red dye assay
HeLa [21] = assay: Cytotoxicity against human HeLa cells assessed as growth inhibition measured at 100 uM after 48 hrs by Neutral Red dye assay
BT-549 [22] = assay: Cytotoxicity against human BT549 cells assessed as growth inhibition measured at 100 uM after 48 hrs by Neutral Red dye assay
Vero = assay: Cytotoxicity against african green monkey Vero cells assessed as growth inhibition measured after 48 hrs by Neutral Red dye assay; settings: Chlorocebus sabaeus
[23] = Inhibition of Hedgehog signaling pathway in human HeLa cells assessed as inhibition of PMA induced luciferase at 100 uM treated 30 mins before induction; assay type: cell-based; summary of the method: as §1
[24] = Inhibition of Notch signaling pathway in human HeLa cells assessed as inhibition of PMA induced luciferase at 100 uM treated 30 mins before induction; assay type: cell-based; summary of the method: as §1
[25] = Inhibition of Ets signaling pathway in human HeLa cells assessed as inhibition of PMA induced luciferase at 100 uM treated 30 mins before induction; assay type: cell-based; summary of the method: as §1
[26] = target: Myc proto-oncogene protein (Homo sapiens) (UniProt P01106); assay: Inhibition of Myc signaling pathway in human HeLa cells assessed as inhibition of PMA induced luciferase at 100 uM treated 30 mins before induction; assay type: cell-based; summary of the method: as §1
[27] = Inhibition of NFkappaB signaling pathway in human HeLa cells assessed as inhibition of PMA induced luciferase at 100 uM treated 30 mins before induction; assay type: cell-based; summary of the method: as §1
HeLa [28] = assay: Inhibition of Stat3 signaling pathway in human HeLa cells assessed as inhibition of IL-6 induced luciferase at 100 uM treated 30 mins before induction; assay type: functional; summary of the method: as §1
KB [29] = assay: Cytotoxicity against human KB cells assessed as growth inhibition measured after 48 hrs by Neutral Red dye assay
HeLa [30] = assay: Cytotoxicity against human HeLa cells assessed as growth inhibition measured after 48 hrs by Neutral Red dye assay
BT-549 [31] = assay: Cytotoxicity against human BT549 cells assessed as growth inhibition measured after 48 hrs by Neutral Red dye assay; settings: BT-549, 48 h
HL-60 [32] = assay: Inhibition of PMA induced ROS generation in human HL60 cells assessed as inhibition of ROA mediated oxidation of DCFH; assay type: functional, cell-based
Summary of the method: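 HL-60 cells (0.8 × 10⁶/mL) in RPMI-1640 with 10% FBS were pretreated 30 min with compound (0.4–100 μM). PMA (100 ng/mL) was then added for 30 min, followed by DCFH-DA (5 μg/mL) for 15 min. DCF fluorescence read at Ex 485 / Em 530 nm and compared with vehicle control. Trolox served as positive control.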

With `Oc1ccc(/C=C/c2cc(O)cc(O)c2)cc1` [RESVERATROL] the MED [1] was 40 µM, the IC50 [2] was 40 µM and the MED [3] was 70 µM. The IC50 [4] was 60 µM, the inhibition [5] was < 40% and the MED [6] was 40 µM. For the same molecule, the IC50 [7] was 40 µM, the MED [8] was 55 µM and the IC50 [9] was 50 µM. The MED [10] was 55 µM, the inhibition [11] was < 40% and the MED [12] was 60 µM. The IC50 [13] was 50 µM, the inhibition [14] was < 40% and the MED (HeLa [15]) was 33 µM. It also gave an IC50 (HeLa [16]) of 50 µM, an MED (HeLa [17]) of 53 µM and an IC50 (HeLa [18]) of 70 µM. It also gave an IC50 (HL-60 [19]) of 31.8 µM, an IC50 (LLC-PK1) of 52.5 µM and an IC50 (SK-OV-3) of 113 µM. For the same molecule, the IC50 (SK-MEL) was 47.3 µM, the “growth inhibition (GI)” value (KB [20]) was “inactive” and the “growth inhibition (GI)” value (HeLa [21]) was “inactive”. The “growth inhibition (GI)” value (BT-549 [22]) was “inactive” and the IC50 (Vero) was 73.6 µM.
With `COc1ccc(/C=C/c2cc(OC)cc(OC)c2)cc1` [TRISMETHOXYRESVERATROL] the inhibition [23] was “inactive”, the inhibition [5] was “inactive” and the inhibition [24] was “inactive”. The inhibition [25] was “inactive”, the inhibition [26] was “inactive” and the inhibition [11] was “inactive”. The inhibition [27] was “inactive”, the inhibition [14] was “inactive” and the inhibition (HeLa [28]) was “inactive”. For the same molecule, the IC50 (KB [29]) was 17.7 µM, the IC50 (HeLa [30]) was 13.3 µM and the IC50 (LLC-PK1) was 20 µM. The IC50 (SK-OV-3) was 55.5 µM, the IC50 (BT-549 [31]) was 15.6 µM and the IC50 (SK-MEL) was 12.2 µM. The IC50 (Vero) was 26.7 µM.
With `Cc1c(C)c2c(c(C)c1O)CCC(C)(C(=O)O)O2` (stereo not drawn) [TROLOX] the IC50 (HL-60 [32]) was 1.4 µM.
